Results from ChEMBL document CHEMBL3351507, “11H-Pyrido[3',2':4,5]pyrrolo[3,2-c]cinnoline and pyrido[3',2':4,5]pyrrolo[1,2-c][1,2,3]benzotriazine: two new ring systems with antitumor activity” (2014).
Calls of active or inactive are those of the source. The rule behind the calls is not given here.

What was measured:
[1] = test system: K562; experiment: Cytotoxicity against human K562 cells assessed as growth inhibition after 72 hrs by MTT assay; format: functional; settings: K562, 72 h
[2] = test system: MOLT-4; experiment: Cytotoxicity against human MOLT4 cells assessed as growth inhibition after 72 hrs by MTT assay; format: functional; settings: MOLT-4, 72 h
[3] = test system: HOP-62; experiment: Cytotoxicity against human HOP62 cells assessed as growth inhibition after 72 hrs by MTT assay; format: functional; settings: HOP-62, 72 h
[4] = test system: NCI-H226; experiment: Cytotoxicity against human NCI-H226 cells assessed as growth inhibition after 72 hrs by MTT assay; format: functional; settings: NCI-H226, 72 h
[5] = test system: NCI-H322M; experiment: Cytotoxicity against human NCI-H322M cells assessed as growth inhibition after 72 hrs by MTT assay; format: functional
[6] = test system: NCI-H460; experiment: Cytotoxicity against human NCI-H460 cells assessed as growth inhibition after 72 hrs by MTT assay; format: functional; settings: NCI-H460, 72 h
[7] = Cytotoxicity against human HCT116 cells assessed as growth inhibition after 72 hrs by MTT assay; format: functional; settings: HCT-116, 72 h
[8] = test system: HT-29; experiment: Cytotoxicity against human HT-29 cells assessed as growth inhibition after 72 hrs by MTT assay; format: functional; settings: HT-29, 72 h
[9] = test system: KM12; experiment: Cytotoxicity against human KM12 cells assessed as growth inhibition after 72 hrs by MTT assay; format: functional; settings: KM12, 72 h
[10] = test system: SF-268; experiment: Cytotoxicity against human SF268 cells assessed as growth inhibition after 72 hrs by MTT assay; format: functional; settings: SF-268, 72 h
Summary of the method: (§1)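 NCI 60-cell-line panel screen. Compounds were tested at 5 concentrations in 10-fold dilution (10^-4 to 10^-8 M) across the full panel. GI50 was taken as the molar concentration giving 50% inhibition of net cell growth.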

[11] = test system: SF-295; experiment: Cytotoxicity against human SF295 cells assessed as growth inhibition after 72 hrs by MTT assay; format: functional; settings: SF-295, 72 h; summary of the method: as §1
[12] = test system: SF-539; experiment: Cytotoxicity against human SF539 cells assessed as growth inhibition after 72 hrs by MTT assay; format: functional; settings: SF-539, 72 h; summary of the method: as §1
[13] = test system: SNB-19; experiment: Cytotoxicity against human SNB19 cells assessed as growth inhibition after 72 hrs by MTT assay; format: functional; settings: SNB-19, 72 h; summary of the method: as §1
[14] = test system: SNB-75; experiment: Cytotoxicity against human SNB75 cells assessed as growth inhibition after 72 hrs by MTT assay; format: functional; settings: SNB-75, 72 h; summary of the method: as §1
[15] = test system: LOX IMVI; experiment: Cytotoxicity against human LOXIMVI cells assessed as growth inhibition after 72 hrs by MTT assay; format: functional
[16] = test system: Malme-3M; experiment: Cytotoxicity against human MALME-3M cells assessed as growth inhibition after 72 hrs by MTT assay; format: functional
[17] = Cytotoxicity against human OVCAR5 cells assessed as growth inhibition after 72 hrs by MTT assay; format: functional; settings: OVCAR-5, 72 h; summary of the method: as §1
[18] = Cytotoxicity against human NCI-ADR-RES cells assessed as growth inhibition after 72 hrs by MTT assay; format: functional
[19] = test system: RXF 393; experiment: Cytotoxicity against human RXF393 cells assessed as growth inhibition after 72 hrs by MTT assay; format: functional; settings: RXF 393, 72 h; summary of the method: as §1
[20] = test system: DU-145; experiment: Cytotoxicity against human DU145 cells assessed as growth inhibition after 72 hrs by MTT assay; format: functional; settings: DU-145, 72 h
[21] = test system: MCF7; experiment: Cytotoxicity against human MCF7 cells assessed as growth inhibition after 72 hrs by MTT assay; format: functional; settings: MCF7, 72 h
[22] = test system: T47D; experiment: Cytotoxicity against human T47D cells assessed as growth inhibition after 72 hrs by MTT assay; format: functional; summary of the method: as §1
[23] = test system: MDA-MB-468; experiment: Cytotoxicity against human MDA-MB-468 cells assessed as growth inhibition after 72 hrs by MTT assay; format: functional; settings: MDA-MB-468, 72 h
[24] = test system: Jurkat; experiment: Cytotoxicity against human Jurkat cells assessed as growth inhibition after 72 hrs by MTT assay; format: functional
Summary of the method: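 Cells were grown in medium with 10% heat-inactivated FBS plus penicillin/streptomycin: RPMI-1640 for Jurkat and CEM, DMEM for A-431, HAM's F12 for LoVo. The doxorubicin-resistant LoVo subclone was kept with 0.1 µg/mL doxorubicin. Cells were seeded at 5x10^3 per well and pre-incubated 24 h at 37 °C.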

[25] = test system: LoVo; experiment: Anticlonogenic activity against human LoVo cells assessed as inhibition of colony formation of cells incubated for 24 hrs followed by compound washout measured after 1 to 2 weeks by crystal violet staining-based assay; format: functional, cell-based
Summary of the method: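 LoVo cells were plated at 1000 per well in six-well plates and exposed to compound at different concentrations for 24 h. Medium was then replaced, with fresh medium every 2–3 days, until colonies formed (1–2 weeks). Colony number is given as a percentage of untreated cells (100%), as mean ± SEM of 3 independent experiments.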

[26] = test system: LoVo; experiment: Resistance index, ratio of GI50 for human LoVo/DX cells to GI50 for human LoVo cells; format: functional
Summary of the method: (§2)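 CEMVbl-100 (vinblastine-selected CEM) was grown in RPMI-1640 with 0.1 µg/mL vinblastine. LoVoDoxo was grown in HAM's F12 with 0.1 µg/mL doxorubicin; parental CEM and LoVo were grown without drug. Media had 10% FBS. 5x10^3 cells were seeded, preincubated 24 h at 37 °C, then exposed 72 h to compound (DMSO <1%). Read-out was MTT; GI50 came from dose-response curves of ≥3 experiments. RI = GI50 resistant / GI50 parental.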

[27] = test system: CCRF-CEM; experiment: Cytotoxicity against human vinblastin-resistant CEM cells assessed as growth inhibition after 72 hrs by MTT assay; format: functional; summary of the method: as §2
[28] = test system: Jurkat; experiment: Cell cycle arrest in human Jurkat cells assessed as accumulation at G2/M phase at 0.5 uM after 24 hrs by propidium iodide staining-based flow cytometry (reference value: 21.9%); format: functional
[29] = test system: Jurkat; experiment: Cell cycle arrest in human Jurkat cells assessed as accumulation at G2/M phase at 0.25 uM after 24 hrs by propidium iodide staining-based flow cytometry (reference value: 21.9%); format: functional
[30] = test system: Jurkat; experiment: Cell cycle arrest in human Jurkat cells assessed as accumulation at subG1 phase at 0.5 uM after 24 hrs by propidium iodide staining-based flow cytometry (reference value: 5.3%); format: functional
[31] = test system: Jurkat; experiment: Cell cycle arrest in human Jurkat cells assessed as accumulation at subG1 phase at 0.25 uM after 24 hrs by propidium iodide staining-based flow cytometry (reference value: 5.3%); format: functional
[32] = test system: Jurkat; experiment: Induction of apoptosis in human Jurkat cells assessed as loss of plasma membrane asymmetry at 250 to 500 nM after 24 hrs by annexin V-FITC/propidium iodide staining-based flow cytofluorimetric analysis; format: functional, cell-based
Summary of the method: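 Jurkat cells were incubated with 250 or 500 nM compound for 6 h or 24 h. They were then double-stained with Annexin V-FITC and propidium iodide and analysed by flow cytometry (488 nm excitation; emission 525 and 585 nm). Mean ± SEM of 3 experiments.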

[33] = test system: Jurkat; experiment: Induction of apoptosis in human Jurkat cells assessed as caspase-9 activation at 500 nM after 6 hrs by plate reader analysis; format: functional, cell-based
Summary of the method: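 Jurkat cells were treated with 500 nM compound for 6 h and 24 h, then lysed. Lysates were incubated with pNA-conjugated substrates: Ac-DEVD (caspase-3), Ac-IETD (caspase-8) and LEHD (caspase-9). pNA release was read at 405 nm and normalized to Bradford protein. Results are expressed as fold increase over untreated control.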

SMILES | GI50 [1] | GI50 [2] | GI50 [3] | GI50 [4] | GI50 [5] | GI50 [6] | GI50 [7] | GI50 [8] | GI50 [9] | GI50 [10] | GI50 [11] | GI50 [12] | GI50 [13] | GI50 [14] | GI50 [15] | GI50 [16] | GI50 [17] | GI50 [19] | GI50 [20] | GI50 [21] | further results
COc1cc2nnn3c4ncccc4c(N=O)c3c2cc1OC | 210 nM | < 10 nM | 1900 nM | 3700 nM | 22700 nM | 2610 nM | 61 nM | 790 nM | 1380 nM | 490 nM | 2620 nM | 1820 nM | 3840 nM | 2250 nM | 920 nM | 2890 nM | 2690 nM | 400 nM | 1990 nM | 260 nM | GI50 [18]: 380 nM; GI50 [22]: 210 nM; GI50 [23]: 160 nM; GI50 [24]: 200 nM; inhibition [25]: Dose-dependent effect; Ratio [26]: 1.11; GI50 [27]: 510 nM; Activity [28]: 54.3%; Activity [29]: 47.3%; Activity [30]: 21.7%; Activity [31]: 18.7%; Activity [32]: Active; Activity [33]: Active
COc1ccc2c(c1)nnn1c3ncccc3c(N=O)c21 | 110 nM | 9.4 nM | 7510 nM | 4140 nM | 9670 nM | 1670 nM | 60 nM | 620 nM | 1030 nM | 470 nM | 4690 nM | 470 nM | 6280 nM | 850 nM | 800 nM | 770 nM | 8020 nM | 310 nM | 1860 nM | 130 nM | GI50 [18]: 1420 nM; GI50 [22]: 160 nM; GI50 [23]: 32 nM; GI50 [24]: 90 nM; inhibition [25]: Dose-dependent effect; Ratio [26]: 0.51; GI50 [27]: 440 nM; Activity [28]: 44.7%; Activity [29]: 39.4%; Activity [30]: 39.1%; Activity [31]: 22.5%; Activity [32]: Active; Activity [33]: Active
O=Nc1c2cccnc2n2nnc3ccc(Cl)cc3c12 | 130 nM | 18 nM | 1440 nM | 2190 nM | 8600 nM | 1330 nM | 190 nM | 910 nM | 910 nM | 1210 nM | 2070 nM | 1890 nM | 3180 nM | 1420 nM | 1030 nM | 1220 nM | 1380 nM | 560 nM | 610 nM | 570 nM | GI50 [18]: 430 nM; GI50 [22]: 260 nM; GI50 [23]: 140 nM
COc1cc2nnc3c4cccnc4[nH]c3c2cc1OC | 330 nM | 18 nM | 2260 nM | 1940 nM | 20600 nM | 2460 nM | 130 nM | 1340 nM | 1910 nM | 540 nM | 2430 nM | 1730 nM | 2770 nM | 1480 nM | 1410 nM | 2280 nM | 2530 nM | 710 nM | 2100 nM | 340 nM | GI50 [22]: 400 nM; GI50 [23]: 230 nM
COc1ccc2c(c1)nnc1c3cccnc3[nH]c21 | 220 nM | 29 nM | 5470 nM | 2620 nM | 10000 nM | 1930 nM | 210 nM | 750 nM | 1220 nM | 730 nM | 1590 nM | 640 nM | 7610 nM | 640 nM | 760 nM | 1060 nM | 5720 nM | 660 nM | 1880 nM | 230 nM | GI50 [18]: 1790 nM; GI50 [22]: 490 nM; GI50 [23]: 67 nM; GI50 [24]: 90 nM; inhibition [25]: Dose-dependent effect; Ratio [26]: 0.33; GI50 [27]: 1020 nM; Activity [28]: 38.2%; Activity [29]: 45.7%; Activity [30]: 39.8%; Activity [31]: 27.8%; Activity [32]: Active; Activity [33]: Active
